Converted amounts (≈) assume the structure as drawn.
Key:
Type in all cases: functional
Proteus mirabilis = assay: Minimum inhibitory concentration against aerobic organism Proteus mirabilis strain 2830
Summary of the method: (§1)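 Agar-dilution MIC in µg/mL against aerobic bacterial strains on tryptocase soy agar, with inoculum applied as spots. Most series used 10^5 cfu per spot, and a later series used 10^4 cfu per spot. In some tables, footnoted strains were instead tested on Mueller-Hinton or nutrient agar. β-Lactamase-producing strains are flagged.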

Klebsiella aerogenes = assay: Minimum inhibitory concentration against aerobic organism Enterobacter aerogenes strain 2906; summary of the method: as §1
Enterococcus faecalis = assay: Minimum inhibitory concentration against aerobic organism Streptococcus faecalis strain 2864; summary of the method: as §1
Escherichia coli = assay: MIC against aerobic organism Escherichia coli strain 2891; summary of the method: as §1
Morganella morganii = assay: Minimum inhibitory concentration against aerobic organism Morganella morganii strain 2833; summary of the method: as §1
Serratia marcescens = assay: Minimum inhibitory concentration against aerobic organism Serratia marcescens strain 2852; summary of the method: as §1
Pseudomonas aeruginosa = assay: Minimum inhibitory concentration against aerobic organism Pseudomonas aeruginosa strain 2835; summary of the method: as §1
[1] = Minimum inhibitory concentration against aerobic organism Salmonella schottmuelleri strain 2837; summary of the method: as §1
Klebsiella pneumoniae = assay: Minimum inhibitory concentration against aerobic organism Klebsiella pneumoniae strain 2882; summary of the method: as §1
Proteus vulgaris = assay: Minimum inhibitory concentration against aerobic organism Proteus vulgaris strain 2829; summary of the method: as §1
Staphylococcus aureus = assay: Minimum inhibitory concentration against aerobic organism Staphylococcus aureus strain 2868; details: Staphylococcus aureus; read-out: MIC; summary of the method: as §1
Streptococcus pyogenes = assay: Minimum inhibitory concentration against aerobic organism Streptococcus pyogenes strain 3124; summary of the method: as §1
Enterobacter cloacae = assay: Minimum inhibitory concentration against aerobic organism Enterobacter cloacae strain 2646; summary of the method: as §1
Shigella = assay: Minimum inhibitory concentration against aerobic organism Shigella species strain 2880; summary of the method: as §1
[2] = Proteus mirabilis, read-out: MIC
[3] = Klebsiella aerogenes, read-out: MIC
[4] = Escherichia coli, read-out: MIC
[5] = Morganella morganii, read-out: MIC
[6] = Serratia marcescens, read-out: MIC
[7] = Klebsiella pneumoniae, read-out: MIC
[8] = Proteus vulgaris, read-out: MIC
[9] = Streptococcus pyogenes, read-out: MIC
[10] = Enterobacter cloacae, read-out: MIC

Structure (SMILES)	MIC (Proteus mirabilis; [2]) [µg/mL]	MIC (Klebsiella aerogenes; [3]) [µg/mL]	MIC (Enterococcus faecalis) [µg/mL]	MIC (Escherichia coli; [4]) [µg/mL]	MIC (Morganella morganii; [5]) [µg/mL]	MIC (Serratia marcescens; [6]) [µg/mL]	MIC (Pseudomonas aeruginosa) [µg/mL]	MIC ([1]; Salmonella, read-out: MIC) [µg/mL]	MIC (Klebsiella pneumoniae; [7]) [µg/mL]	MIC (Proteus vulgaris; [8]) [µg/mL]	MIC (Staphylococcus aureus) [µg/mL]	MIC (Streptococcus pyogenes; [9]) [µg/mL]	MIC (Enterobacter cloacae; [10]) [µg/mL]	MIC (Shigella; Shigella, read-out: MIC) [µg/mL]	further results
CC(=O)OCC1=C(C(=O)[O-])N2C(=O)[C@@H](Nc3cc[n+](C)cc3)[C@H]2SC1	> 128	> 128	> 128	> 128	> 128	> 128	> 128	8 (≈ 22 µM)	32 (≈ 88.1 µM)	< 0.5	64 (≈ 176 µM)	2 (≈ 5.5 µM)	> 128	64 (≈ 176 µM)	–
Cn1nnnc1SCC1=C(C(=O)[O-])N2C(=O)[C@@H](Nc3cc[n+](COCC(Cl)(Cl)Cl)cc3)[C@H]2SC1	64 (≈ 113 µM)	8 (≈ 14.1 µM)	> 128	< 0.06	32 (≈ 56.4 µM)	64 (≈ 113 µM)	> 128	< 0.06	0.125 (≈ 0.221 µM)	< 0.06	2 (≈ 3.53 µM)	< 0.06	0.125 (≈ 0.221 µM)	< 0.06	–
Cn1nnnc1SCC1=C(C(=O)[O-])N2C(=O)C(Nc3ccc(Cl)c[n+]3C)C2SC1 (centres undefined)	> 128	> 128	> 128	2 (≈ 4.41 µM)	> 128	> 128	> 128	4 (≈ 8.81 µM)	64 (≈ 141 µM)	1 (≈ 2.2 µM)	> 128	32 (≈ 70.5 µM)	> 128	8 (≈ 17.6 µM)	–
CC(C)[n+]1ccc(N[C@@H]2C(=O)N3C(C(=O)[O-])=C(CSc4nnnn4C)CS[C@H]23)cc1	128 (≈ 286 µM)	128 (≈ 286 µM)	128 (≈ 286 µM)	0.5 (≈ 1.12 µM)	> 128	> 128	> 128	0.125 (≈ 0.279 µM)	16 (≈ 35.8 µM)	< 0.06	32 (≈ 71.5 µM)	1 (≈ 2.23 µM)	32 (≈ 71.5 µM)	0.5 (≈ 1.12 µM)	–
Cc1c[n+](C)ccc1N[C@@H]1C(=O)N2C(C(=O)[O-])=C(CSc3nnnn3C)CS[C@H]12	16 (≈ 36.9 µM)	8 (≈ 18.5 µM)	> 128	8 (≈ 18.5 µM)	16 (≈ 36.9 µM)	> 128	> 128	128 (≈ 295 µM)	16 (≈ 36.9 µM)	1 (≈ 2.31 µM)	> 128	32 (≈ 73.8 µM)	16 (≈ 36.9 µM)	16 (≈ 36.9 µM)	–
COc1ccc(C[n+]2ccc(N[C@@H]3C(=O)N4C(C(=O)[O-])=C(CSc5nnnn5C)CS[C@H]34)cc2)cc1OC	> 64	8 (≈ 14.4 µM)	> 64	0.5 (≈ 0.9 µM)	32 (≈ 57.6 µM)	64 (≈ 115 µM)	> 64	0.5 (≈ 0.9 µM)	0.5 (≈ 0.9 µM)	0.25 (≈ 0.45 µM)	8 (≈ 14.4 µM)	0.125 (≈ 0.225 µM)	64 (≈ 115 µM)	0.25 (≈ 0.45 µM)	–
COc1ccc(C[n+]2ccc(N[C@@H]3C(=O)N4C(C(=O)[O-])=C(CSc5nnnn5C)CS[C@H]34)cc2)cc1	16 (≈ 30.4 µM)	4 (≈ 7.61 µM)	> 64	0.25 (≈ 0.476 µM)	16 (≈ 30.4 µM)	64 (≈ 122 µM)	> 64	0.125 (≈ 0.238 µM)	0.5 (≈ 0.951 µM)	< 0.06	8 (≈ 15.2 µM)	< 0.06	8 (≈ 15.2 µM)	0.5 (≈ 0.951 µM)	–
CC1=C(C(=O)[O-])N2C(=O)[C@@H](Nc3cc[n+](Cc4ccccc4)cc3)[C@H]2SC1	> 128	128 (≈ 336 µM)	128 (≈ 336 µM)	4 (≈ 10.5 µM)	> 128	> 128	> 128	0.5 (≈ 1.31 µM)	32 (≈ 83.9 µM)	> 128	64 (≈ 168 µM)	0.06 (≈ 0.157 µM)	64 (≈ 168 µM)	2 (≈ 5.24 µM)	–
Cn1nnnc1SCC1=C(C(=O)[O-])N2C(=O)[C@@H](Nc3cc[n+](Cc4ccco4)cc3)[C@H]2SC1	16 (≈ 33 µM)	8 (≈ 16.5 µM)	128 (≈ 264 µM)	0.06 (≈ 0.124 µM)	> 128	128 (≈ 264 µM)	128 (≈ 264 µM)	0.0075 (≈ 0.0154 µM)	0.06 (≈ 0.124 µM)	< 0.25	2 (≈ 4.12 µM)	0.03 (≈ 0.0618 µM)	8 (≈ 16.5 µM)	0.0075 (≈ 0.0154 µM)	–
Cc1ccccc1-[n+]1ccc(N[C@@H]2C(=O)N3C(C(=O)[O-])=C(CSc4nnnn4C)CS[C@H]23)cc1	> 128	> 128	> 128	2 (≈ 4.04 µM)	> 128	> 128	> 128	2 (≈ 4.04 µM)	128 (≈ 258 µM)	2 (≈ 4.04 µM)	32 (≈ 64.6 µM)	0.25 (≈ 0.504 µM)	> 128	1 (≈ 2.02 µM)	–
Cn1nnnc1SCC1=C(C(=O)[O-])N2C(=O)[C@@H](Nc3cc[n+](C)cc3)[C@H]2SC1 (stereo in doubt; 15b)	–	–	> 128	–	–	–	> 128	–	–	–	> 128	–	–	–	MIC (Proteus mirabilis): >128 µg/mL; MIC (Klebsiella aerogenes): 16 µg/mL (≈ 38.1 µM); MIC (Escherichia coli): >128 µg/mL; MIC (Morganella morganii): >128 µg/mL; MIC (Serratia marcescens): 64 µg/mL (≈ 153 µM); MIC [1]: >128 µg/mL; MIC (Klebsiella pneumoniae): 64 µg/mL (≈ 153 µM); MIC (Proteus vulgaris): 4 µg/mL (≈ 9.54 µM); MIC (Streptococcus pyogenes): 32 µg/mL (≈ 76.3 µM); MIC (Enterobacter cloacae): >128 µg/mL; MIC (Shigella): >128 µg/mL
Cn1nnnc1SCC1=C(C(=O)[O-])N2C(=O)C(Nc3cccc[n+]3C)C2SC1 (centres undefined)	128 (≈ 305 µM)	16 (≈ 38.1 µM)	> 128	64 (≈ 153 µM)	> 128	> 128	> 128	> 128	128 (≈ 305 µM)	0.5 (≈ 1.19 µM)	> 128	32 (≈ 76.3 µM)	> 128	32 (≈ 76.3 µM)	–
COC(=O)c1ccc(NC2C(=O)N3C(C(=O)[O-])=C(CSc4nnnn4C)CSC23)[n+](C)c1 (centres undefined)	> 128	> 128	> 128	> 128	> 128	> 128	> 128	128 (≈ 268 µM)	> 128	> 128	> 128	16 (≈ 33.5 µM)	> 128	> 128	–
Cn1nnnc1SCC1=C(C(=O)[O-])N2C(=O)[C@@H](Nc3cc[n+](COCC(F)(F)F)cc3)[C@H]2SC1	> 128	4 (≈ 7.73 µM)	> 128	< 0.06	> 128	128 (≈ 247 µM)	> 128	< 0.06	1 (≈ 1.93 µM)	4 (≈ 7.73 µM)	4 (≈ 7.73 µM)	< 0.06	< 0.06	< 0.06	–
Cn1nnnc1SCC1=C(C(=O)[O-])N2C(=O)[C@@H](Nc3cc[n+](Cc4ccc(C#N)cc4)cc3)[C@H]2SC1	128 (≈ 246 µM)	8 (≈ 15.4 µM)	> 128	0.25 (≈ 0.48 µM)	128 (≈ 246 µM)	128 (≈ 246 µM)	> 128	0.125 (≈ 0.24 µM)	1 (≈ 1.92 µM)	16 (≈ 30.7 µM)	32 (≈ 61.5 µM)	0.125 (≈ 0.24 µM)	8 (≈ 15.4 µM)	< 0.06	–
COC(=O)c1c[n+](C)ccc1N[C@@H]1C(=O)N2C(C(=O)[O-])=C(CSc3nnnn3C)CS[C@H]12	> 128	> 128	> 128	> 128	> 128	> 128	> 128	128 (≈ 268 µM)	> 128	> 128	> 128	32 (≈ 67 µM)	> 128	> 128	–

Source: ChEMBL document CHEMBL1122046, “Quaternary heterocyclylamino beta-lactams: a generic alternative to the classical acylamino side chain” (1982)
